Most compounds without a hit are left out; they make up all but 12% or so of the library.
L major viab – Leishmania major promastigote growth inhibition, primary screen. AID 1063, 2008. Leishmania major promastigotes, resazurin fluorescence viability. 200,000 tested, 9% active. inhibition, % at 10 µM; in the data active means inhibition above about 50%;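 further: promastigotes grown with compound for 44 hours at 28 °C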
RAM inhibit – inhibitors of the yeast RAM network, primary screen, dse1pr::URA3 reporter, 5-FOA selection; S. cerevisiae dse1pr::URA3 reporter, 5-FOA growth OD615, 2 d; analog-sensitive cbk1-as2 kinase mutant strain; AID 868, 2007; inhibition, % at 50 µM; 190,000 tested, 1.8% active;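 active means inhibition above a set limit, 3 SD over mean compound inhibition, cut at about 8.4% in these data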;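 further: 0% = DMSO-only wells with no growth and 100% = 10 µM 1-NA-PP1 full growth; inhibition rescues growth on 5-FOA so higher OD means more RAM inhibition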
ABCB1 block – ABCB1 efflux pump inhibitors, primary screen, cell-based, multiplex, flow cytometry, ABCG2 counter-screen; ATP-dependent translocase ABCB1 (Homo sapiens), P08183; CCRF-Adr cells, JC-1 efflux; inhibition, % at 6.6 µM; 190,000 tested, 0.067% active; AID 1326, 2008; in the data active means inhibition above about 40%;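 further: 0% = vehicle and 100% = reference inhibitor; higher value means more JC-1 retained so stronger ABCB1 efflux block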
WT yeast gro inh – growth inhibition of WT strain, primary screen, mitochondrial fusion inhibitor project, WT and mutant strains, chemical genetic; mitochondrial fusion phenotypic screen; inhibition, % at 10 µM; 190,000 tested, 2.1% active; AID 1362, 2008; in the data active means inhibition above about 58%; tested in S. cerevisiae
ABCG2 block – ABCG2 efflux pump inhibitors, primary screen, multiplex with ABCB1, IgMXP3 cells, flow cytometry; Broad substrate specificity ATP-binding cassette transporter ABCG2 (Homo sapiens), Q9UNQ0; JC-1 efflux; inhibition, % at 6.6 µM; 190,000 tested, 0.1% active;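 active means inhibition above 80%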;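 further: 0% = DMSO and 100% = nicardipine control wells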
Target sequence (Q9UNQ0 whole entry, looked up): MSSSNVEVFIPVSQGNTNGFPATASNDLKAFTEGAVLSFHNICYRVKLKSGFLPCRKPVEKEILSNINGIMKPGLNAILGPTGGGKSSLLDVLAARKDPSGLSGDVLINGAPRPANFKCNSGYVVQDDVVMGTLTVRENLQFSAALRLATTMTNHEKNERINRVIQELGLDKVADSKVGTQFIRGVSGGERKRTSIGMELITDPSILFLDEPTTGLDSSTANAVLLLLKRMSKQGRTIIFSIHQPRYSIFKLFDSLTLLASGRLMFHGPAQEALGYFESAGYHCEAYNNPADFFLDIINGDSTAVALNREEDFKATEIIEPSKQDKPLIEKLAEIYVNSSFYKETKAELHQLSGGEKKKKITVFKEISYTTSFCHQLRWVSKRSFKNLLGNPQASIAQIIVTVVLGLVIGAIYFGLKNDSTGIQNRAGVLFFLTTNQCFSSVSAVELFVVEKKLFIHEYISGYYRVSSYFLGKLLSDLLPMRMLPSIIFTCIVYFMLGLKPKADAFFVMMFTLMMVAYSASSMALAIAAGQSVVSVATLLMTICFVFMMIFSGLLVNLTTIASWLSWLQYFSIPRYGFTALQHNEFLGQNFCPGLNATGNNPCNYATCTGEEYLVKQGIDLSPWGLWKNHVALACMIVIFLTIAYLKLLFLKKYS
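Assay system – ABCG2 IgMXP3 and barcoded ABCB1 CCRF-Adr cell mix · Input – 3 million cells/mL in well · Reagent – JC-1 fluorescent substrate · Compound – single test compound dose, 6.6 µM final · Timing – 10 min exposure at 25 °C with rotation, no wash · Detection – flow cytometry of retained JC-1 fluorescence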
Starred values were filed as active, the others as inactive; . = no result shown.

SMILES	L major viab	RAM inhibit	ABCB1 block	WT yeast gro inh	ABCG2 block
COc1ccc2ccccc2c1/C=N/NC(=O)c1cccc(Br)c1	-14.5	-0.6	-0.3	3.4	-4.5
COc1cc2cc(Oc3ccc4ccc(=O)oc4c3)c(=O)oc2cc1OC(C)=O	-11.1	4.1	0.6	0.3	4.8
Fc1ccccc1N=C1NN=C(c2ccccc2)CS1	15.4	1.6	-0.1	26.8	0.1
CCOc1ccc(NC(=S)N=Nc2c(O)[nH]c3ccccc23)cc1	97.8*	7.7	-1.3	25.8	-1.9
COC(=O)C1=C(C)N=c2s/c(=C/c3cccs3)c(=O)n2C1c1cccs1 (configuration not stated)	7.6	9.2*	-1.7	45.9	0.0
COc1cccc(Nc2c3c(nc4c(-c5ccccc5)c(C)nn24)CCC3)c1	30.2	1.0	3.8	67.2*	31.2
CC1CC(=O)C2=C(C1)Nc1ccccc1SC2c1ccc(F)cc1 (configuration not stated)	68.0*	5.0	0.7	20.4	8.9
N=c1sccn1CC(=O)NC(c1ccccc1)c1ccccc1	6.1	1.2	0.3	-9.9	2.4
Cc1cccc(N=C2NC(=O)c3cc([N+](=O)[O-])ccc32)c1	8.1	1.4	-0.3	-1.7	-0.9
Fc1ccc(NC(=S)N2N=CCC2c2ccccc2)cc1 (configuration not stated)	8.2	2.1	-0.1	16.4	0.3
CN1CCN(C(=O)c2ccc3c(=O)n(Cc4ccco4)c(=S)[nH]c3c2)CC1	2.0	-0.2	0.9	-3.7	0.8
CCOC(=O)CN(C(=O)CSc1nnc2c(n1)[nH]c1c(C)cc(C)cc12)c1ccccc1	-4.3	8.9*	1.0	6.4	2.7
CCCSc1nc(N2CCCC2)c2c(c1C#N)CC(C)(C)OC2	-1.9	8.5*	0.8	9.2	5.3
Cc1cccc(N2CCN(C(c3ccccc3)c3nnnn3C(C)(C)C)CC2)c1C (configuration not stated)	44.6	0.1	2.1	75.1*	6.4
O=C(Nc1nc(-c2nc3ccccc3s2)cs1)c1ccc(S(=O)(=O)N2CCOCC2)cc1	52.2*	5.5	-0.1	-4.9	-0.5
CCc1nnc(NC(=O)c2ccc3ccccc3n2)s1	55.9*	-0.8	2.2	48.3	11.4
CCOC(=O)CSc1nc(-c2ccc3c(c2)OCO3)ccc1C#N	-3.1	7.1	0.2	11.8	1.9
[2H]c1c([2H])c([2H])c(C(=O)c2sc(N3CCCCCC3)nc2-c2ccccc2)c([2H])c1[2H]	22.1	8.8*	0.2	-2.8	0.3
CC(C)(C)c1nnc(NC(=O)c2cc(-c3ccccc3)nc3ccccc23)s1	-2.1	1.8	0.8	30.5	33.1
COc1nc(N2CCCCCC2)nc(N2CCCCCC2)n1	-2.6	0.9	0.6	63.6*	4.3
Cc1ccc(C(=O)Nc2nc(-c3ccccc3)c(-c3ccccc3)o2)cc1	-4.8	3.6	-0.6	68.5*	3.0
Cc1nn(-c2ccccc2)c(Cl)c1/C=C1\SC(=S)N(C)C1=O	53.3*	8.4*	0.2	-7.3	4.6
CCn1ncc(Cl)c1C(=O)Nc1cc([N+](=O)[O-])ccc1OC	-4.8	2.3	0.2	-15.5	2.8
CCCCCCCN(C(=O)CCl)c1cccc(C)c1	33.9	1.1	0.8	-0.9	4.8
C=CCc1ccccc1OCC(=O)N/N=C/c1ccc(OC(C)=O)cc1OC(C)=O	97.8*	-0.7	0.1	-5.1	4.7
SMILES	L major viab	RAM inhibit	ABCB1 block	WT yeast gro inh	ABCG2 block
CC(C)(C)c1[nH]nc2c1C(c1ccc(OC(=O)c3ccco3)cc1)C(C#N)=C(N)O2 (configuration not stated)	12.8	10.3*	.	-0.7	.
O=C(c1ccc(S(=O)(=O)N2CCCCC2)cc1)N1CCN(CCN2C(=O)c3cccc4cccc(c34)C2=O)CC1	12.7	-0.1	9.2	35.5	11.7
Cc1[nH]nc2c1C(c1ccc3c(c1)OCO3)C(C#N)=C(N)O2 (configuration not stated)	34.8	1.0	0.0	-0.8	0.4
CSc1ccc(/C=C/C(=O)c2ccc(O)cc2)cc1	40.3	-1.1	0.3	33.9	38.6
Cc1ccccc1-c1nn(-c2ccc(F)cc2F)cc1CNCCCN(C)C	100.2*	0.4	-0.2	13.8	-0.5
CC(C)C(=O)Nc1ccc(C(=O)NNC(=O)CCc2ccccc2)cc1	-2.6	1.8	-0.1	3.6	-0.1
COC(=O)C1C(=O)C2=C(CC1C)Nc1ccccc1NC2c1ccc(C)s1 (configuration not stated)	21.9	1.8	0.6	12.6	1.7
CCOC(=O)C1CCCN(C(=O)c2cnn3c(C(F)F)cc(-c4ccc(C)cc4)nc23)C1 (configuration not stated)	98.0*	2.8	1.2	13.9	2.0
CCn1cc(CNC(=S)Nc2cccc(Cl)c2C)cn1	1.8	1.7	-0.3	-1.1	-0.1
O=C(CSc1cccc[n+]1[O-])Nc1cccc(S(=O)(=O)NC2=NCCCCC2)c1	-4.4	0.1	0.2	-2.1	0.8
Cc1c(Cl)cccc1-c1ccc(/C=N/n2cnnc2)o1	68.8*	0.3	0.6	41.3	57.8
COc1ccc(CCNC(=O)COc2nncc3ccccc23)cc1	-10.9	-0.4	0.7	-9.6	2.2
CCc1ccccc1NC(=S)NC1CC2CCC(C1)N2Cc1ccc(F)cc1 (configuration not stated)	94.7*	-0.3	-0.1	0.2	-0.4
Cc1cc(C)n(-c2c(C)[nH]c3ccccc23)n1	-0.9	0.5	0.9	4.5	3.2
Cc1ccc(C)c(N(CC(=O)NCc2ccc3c(c2)OCO3)C(=O)CCC(=O)Nc2ccccn2)c1	56.3*	1.6	0.8	5.1	0.3
CSCC[C@H](NC(=O)C(C)Oc1ccc(Cl)cc1)c1nc2ccccc2[nH]1 (some centres not stated)	7.3	1.2	3.3	14.6	4.6
COc1ccc(Cl)cc1N(C(C)C(=O)NC1CCCC1)S(C)(=O)=O (configuration not stated)	0.6	1.9	1.5	1.4	9.7
CCC(c1nnnn1C(C)(C)C)N1CCN(C2CCCC2)CC1 (configuration not stated)	0.7	1.6	0.2	5.8	0.3
O=S1(=O)CC2N=C(N(Cc3c(F)cccc3Cl)c3ccccc3F)SC2C1 (configuration not stated)	8.2	0.3	0.1	-7.4	-1.0
